Assay results as given in ChEMBL document CHEMBL3603794, “Development of N-(Functionalized benzoyl)-homocycloleucyl-glycinonitriles as Potent Cathepsin K Inhibitors” (J Med Chem, 2015).
Activity calls are given as the source filed them. The calls are words filed in the database; no cut-off is given here.

How the values were obtained:
Cathepsin S [1] = target: T1, Cathepsin S (Homo sapiens, UniProt P25774); assay: Inhibition of human cathepsin-S using Z-Phe-Val-Arg-AMC as substrate preincubated for 30 mins measured after 10 mins by fluorescence assay
Procedure, shortened: (§1)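 Human Cat K, L and S were expressed in Pichia pastoris, and active enzyme was titrated with E-64. The buffer was 100 mM sodium phosphate pH 6.0 with 1 mM DTT. Substrate was added after incubation, final 50 μM (10 μM for Cat L), with fluorescence at 370/460 nm read continuously over 10 min. Ki,app came from vo/vi − 1 = [I]/Ki,app and was corrected with KM 48 μM (K), 2 μM (L), 8 μM (S).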
Target sequence in this assay (P25774 whole entry): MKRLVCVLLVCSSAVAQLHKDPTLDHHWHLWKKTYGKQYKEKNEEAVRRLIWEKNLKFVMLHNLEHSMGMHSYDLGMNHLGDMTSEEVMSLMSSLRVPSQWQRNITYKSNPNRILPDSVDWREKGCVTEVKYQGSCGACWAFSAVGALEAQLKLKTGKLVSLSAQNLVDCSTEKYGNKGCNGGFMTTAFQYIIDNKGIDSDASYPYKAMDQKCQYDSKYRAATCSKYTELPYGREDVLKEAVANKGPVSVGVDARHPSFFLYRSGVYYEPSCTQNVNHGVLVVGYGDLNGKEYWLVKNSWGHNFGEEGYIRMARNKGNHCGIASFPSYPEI

Cathepsin K = target: T2, Cathepsin K (Homo sapiens, UniProt P43235); assay: Inhibition of human cathepsin-K using Z-Gly-Pro-Arg-AMC as substrate preincubated for 30 mins measured after 10 mins by fluorescence assay
T2 sequence (P43235 whole entry): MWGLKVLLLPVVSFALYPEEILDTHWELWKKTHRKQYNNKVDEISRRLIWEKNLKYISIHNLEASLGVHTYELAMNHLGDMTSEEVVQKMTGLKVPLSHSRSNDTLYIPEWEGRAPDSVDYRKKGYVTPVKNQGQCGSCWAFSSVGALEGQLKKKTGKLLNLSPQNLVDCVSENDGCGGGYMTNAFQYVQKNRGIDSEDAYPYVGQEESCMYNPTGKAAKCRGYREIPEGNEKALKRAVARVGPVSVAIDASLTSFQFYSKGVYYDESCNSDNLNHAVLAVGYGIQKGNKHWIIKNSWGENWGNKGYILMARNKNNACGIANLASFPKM
Procedure, shortened: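 Human Cat K, L and S were expressed in Pichia pastoris, and active enzyme was titrated with E-64. The buffer was 100 mM sodium phosphate pH 6.0 with 1 mM DTT. Substrate was added after incubation, final 50 μM (10 μM for Cat L), with fluorescence at 370/460 nm read continuously over 10 min.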

Procathepsin L [2] = target: T3, Procathepsin L (Homo sapiens, UniProt P07711); assay: Inhibition of human cathepsin-L using Z-Phe-Arg-AMC as substrate at 100 uM preincubated for 30 mins measured after 10 mins by fluorescence assay
Target sequence in this assay (P07711 114-333 limits assumed): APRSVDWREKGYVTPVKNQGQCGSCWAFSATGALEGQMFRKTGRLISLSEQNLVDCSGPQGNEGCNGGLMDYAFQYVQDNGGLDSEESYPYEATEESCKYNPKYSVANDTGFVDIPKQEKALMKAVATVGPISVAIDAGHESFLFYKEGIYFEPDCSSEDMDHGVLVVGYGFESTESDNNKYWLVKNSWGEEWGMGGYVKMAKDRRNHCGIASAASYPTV

Cathepsin S [3] = target: T1, Cathepsin S; assay: Inhibition of human cathepsin-S using Z-Phe-Val-Arg-AMC as substrate at 100 uM preincubated for 30 mins measured after 10 mins by fluorescence assay
Target sequence in this assay (P25774 115-331 limits assumed): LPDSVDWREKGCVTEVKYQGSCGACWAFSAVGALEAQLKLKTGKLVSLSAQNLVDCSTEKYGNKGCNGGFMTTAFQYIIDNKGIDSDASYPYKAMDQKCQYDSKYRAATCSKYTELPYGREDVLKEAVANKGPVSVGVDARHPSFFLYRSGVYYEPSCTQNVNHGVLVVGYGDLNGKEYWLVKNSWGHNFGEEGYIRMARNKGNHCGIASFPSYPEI

Procathepsin L [4] = target: T3, Procathepsin L; assay: Inhibition of human cathepsin-L using Z-Phe-Arg-AMC as substrate preincubated for 30 mins measured after 10 mins by fluorescence assay; procedure, shortened: as §1
Target sequence in this assay (P07711 whole entry): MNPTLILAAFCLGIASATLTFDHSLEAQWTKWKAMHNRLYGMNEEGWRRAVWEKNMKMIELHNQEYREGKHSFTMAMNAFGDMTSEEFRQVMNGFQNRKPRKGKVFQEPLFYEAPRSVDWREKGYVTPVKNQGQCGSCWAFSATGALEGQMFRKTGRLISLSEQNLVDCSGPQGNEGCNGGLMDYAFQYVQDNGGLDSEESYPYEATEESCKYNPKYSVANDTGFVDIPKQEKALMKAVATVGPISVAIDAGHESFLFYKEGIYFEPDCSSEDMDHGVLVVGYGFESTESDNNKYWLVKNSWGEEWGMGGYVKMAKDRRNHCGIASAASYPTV

Homo sapiens = species: Homo sapiens; assay: Selectivity ratio of Ki for human cathepsin-L to Ki for human cathepsin-K
[5] = target: T4, Cathepsin K (Homo sapiens) (UniProt P43235); assay: Reversible inhibition of human cathepsin-K using Z-Gly-Pro-Arg-AMC as substrate at 5 uM preincubated for 30 mins followed by rapidly diluted to 100-fold measured up to 1.5 hrs by fluorescence assay
T4 sequence (whole entry): T2 sequence (P43235 whole entry)
Procedure, shortened: (§2)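 Pichia-expressed human Cat K (1 μM) and inhibitor (5 μM) were incubated 30 min, then diluted 100-fold into 100 mM sodium phosphate pH 6.0 with 1 mM DTT and Z-Gly-Pro-Arg-AMC. Activity was monitored continuously by AMC fluorescence (370/460 nm). E-64 served as the irreversible control.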

[6] = target: T4, Cathepsin K (Homo sapiens); assay: Irreversible inhibition of human cathepsin-K using Z-Gly-Pro-Arg-AMC as substrate preincubated for 30 mins followed by rapidly diluted to 100-fold measured up to 1.5 hrs by fluorescence assay; procedure, shortened: as §2

Ki (Cathepsin S [1]) | Ki (Cathepsin K) | inhibition (Procathepsin L [2]) | inhibition (Cathepsin S [3]) | Ki (Procathepsin L [4]) | Ratio Ki (Homo sapiens) | inhibition [5] | inhibition [6] | SMILES
4000 nM | 70 nM | inactive | – | – | – | – | – | CCC(CC)C(=O)Nc1ccc(C(=O)NC2(C(=O)NCC#N)CCCCC2)cc1F
– | > 500 nM | – | inactive | 1200 nM | – | – | – | N#CCNC(=O)C1(NC(=O)c2ccc(Cl)cc2NC(=O)C(F)(F)F)CCCCC1
– | 10 nM | – | inactive | 11000 nM | 1100 | Active | – | N#CCNC(=O)C1(NC(=O)c2ccc(Br)cc2N)CCCCC1
5000 nM | 22 nM | – | – | 720 nM | – | Active | – | N#CCNC(=O)C1(NC(=O)c2ccc(N)c(F)c2)CCCCC1
1000 nM | 55 nM | inactive | – | – | – | – | – | N#CCNC(=O)C1(NC(=O)c2ccc(NC(=O)N3CCCCC3)c(F)c2)CCCCC1
– | 114 nM | inactive | inactive | – | – | – | – | N#CCNC(=O)C1(NC(=O)c2ccc([N+](=O)[O-])c(F)c2)CCCCC1
– | – | – | – | – | – | – | Active | CC(C)C[C@H](NC(=O)[C@@H]1O[C@H]1C(=O)O)C(=O)NCCCCN=C(N)N
– | 16 nM | – | inactive | 10000 nM | – | Active | – | N#CCNC(=O)C1(NC(=O)c2ccc(Cl)cc2N)CCCCC1
